Measurements taken from ChEMBL document CHEMBL2331228, “Synthesis and insight into the structure-activity relationships of chalcones as antimalarial agents” (J Med Chem, 2013).
Converted amounts (≈) assume the structure as drawn. The source made the active and inactive calls. The calls are words filed in the database; no cut-off is given here.

Legend:
Plasmodium falciparum [1] = assay: Antimalarial activity against schizont stage of chloroquine-sensitive Plasmodium falciparum 3D7 assessed as reduction in parasitemia at 10 ug/ml after more than 40 hrs by Giemsa staining-based light microscopy; type: functional; parameters: scale not given: the % may be the effect or the level left
How it was run: (§1)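 Ring stages (5% D-sorbitol synchronized) of 3D7 were grown in RPMI with 10% FBS, gentamycin and Fungizone at 37 °C under CO2. They were exposed in duplicate to compound (DMSO stock, 5 mg/mL) at 2, 10 and 50 μg/mL, with 3% cell suspension and 1% parasitized cells, for >40 h. Giemsa-stained thin smears were counted for schizonts. MIC is the lowest concentration giving 100% inhibition of schizont maturation.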

Plasmodium falciparum [2] = assay: Antimalarial activity against schizont stage of chloroquine-sensitive Plasmodium falciparum 3D7 after more than 40 hrs by Giemsa staining-based light microscopic analysis; type: functional; settings: 3D7, 40 h; how it was run: as §1
Plasmodium yoelii [3] = assay: Antimalarial activity against chloroquine-resistant Plasmodium yoelii N-67 infected in Swiss mouse assessed as mean survival time of host at 50 mg/kg/day, ip administered for 3 days (reference value: 9.20 +/- 0.44 days); type: functional; settings: route intraperitoneal
Plasmodium yoelii [4] = assay: Antimalarial activity against chloroquine-resistant Plasmodium yoelii N-67 infected in Swiss mouse assessed as reduction in parasitemia at 50 mg/kg/day, ip administered for 3 days measured on day 4 relative to control; type: functional; parameters: scale not given: the % may be the effect or the level left; settings: route intraperitoneal
[5] = Selectivity index, ratio of CC50 for african green monkey Vero C1008 cells to IC50 for Plasmodium falciparum 3D7; type: functional
How it was run: (§2)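 SI = CC50 (Vero, 72 h MTT) / IC50. IC50 comes from a 72 h SYBR Green I fluorescence assay: seven 2-fold dilutions in duplicate, 2% cell suspension at 0.8% parasitemia, and Logit regression of the dose-response.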

[6] = Selectivity index, ratio of CC50 for african green monkey Vero C1008 cells to IC50 for Plasmodium falciparum K1; type: functional; how it was run: as §2
[7] = Cytotoxicity against african green monkey Vero C1008 cells after 72 hrs by MTT assay; type: cell-based; settings: chlorocebus sabaeus
How it was run: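 Vero (C1008) cells were incubated with dilutions of compound for 72 h and read by MTT. CC50 was obtained by nonlinear regression.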

Plasmodium falciparum [8] = assay: Resistance ratio of IC5O for Plasmodium falciparum K1 to IC50 for Plasmodium falciparum 3D7; type: functional
How it was run: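 Ratio of K1 IC50 to 3D7 IC50. Both come from the 72 h SYBR Green I fluorescence assay: seven 2-fold dilutions in duplicate, 0.8% parasitemia, IC50 by logit regression.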

Plasmodium falciparum [9] = assay: Antimalarial activity against chloroquine-resistant Plasmodium falciparum K1 after 72 hrs by SYBR Green I-based fluorescence assay; type: functional, organism-based; settings: K1, 72 h
How it was run: (§3)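 Parasites cultured in RPMI with 10% FBS, gentamycin and Fungizone (pH 7.2) at 37 °C in CO2. Compounds from DMSO stock (5 mg/mL). Seven 2-fold serial dilutions, duplicate wells. Cells added at 2% hematocrit, 0.8% parasitemia; uninfected-cell wells kept as background. After 72 h, lysis buffer with SYBR Green I, 1 h at 37 °C, fluorescence read. IC50 by logit regression of dose-response.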

Plasmodium falciparum [10] = assay: Antimalarial activity against schizont stage of chloroquine-sensitive Plasmodium falciparum 3D7 after 72 hrs by SYBR Green I-based fluorescence assay; type: functional, organism-based; settings: 3D7, 72 h; how it was run: as §3
Plasmodium falciparum [11] = assay: Antimalarial activity against schizont stage of chloroquine-sensitive Plasmodium falciparum 3D7 assessed as reduction in parasitemia at 2 to 10 ug/ml after more than 40 hrs by Giemsa staining-based light microscopy; type: functional; parameters: scale not given: the % may be the effect or the level left; how it was run: as §1
Plasmodium yoelii [12] = assay: Antimalarial activity against chloroquine-resistant Plasmodium yoelii N-67 infected in Swiss mouse assessed as mean survival time at 3 mg/kg/day, im administered for 3 days (reference value: 9.20 +/- 0.44 days); type: functional; settings: route intramuscular
Plasmodium yoelii [13] = assay: Antimalarial activity against chloroquine-resistant Plasmodium yoelii N-67 infected in Swiss mouse assessed as reduction in parasitemia at 3 mg/kg/day, im administered for 3 days measured on day 4 relative to control; type: functional; parameters: scale not given: the % may be the effect or the level left; settings: route intramuscular
Plasmodium falciparum [14] = assay: Activation of Plasmodium falciparum recombinant Falcipain-3 using Z-LR-AMC as substrate at high concentration after 30 mins by microplate reader analysis
[15] = Inhibition of Plasmodium falciparum recombinant Falcipain-2 using Z-LR-AMC as substrate after 30 mins by microplate reader analysis
Plasmodium falciparum [16] = assay: Inhibition of Plasmodium falciparum recombinant Falcipain-3 using Z-LR-AMC as substrate at low concentration after 30 mins by microplate reader analysis
[17] = Mean residence time in Sprague-Dawley rat at 50 mg/kg, po by LC-MS/MS analysis; type: ADME, organism-based; parameters: dose 50 mg/kg, route oral; settings: in vivo
How it was run: (§4)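 Male Sprague-Dawley rats (n = 5, 220−240 g), single oral dose 50 mg/kg. Plasma stored at −70 °C, processed by acetonitrile protein precipitation, and analysed by LC-MS/MS with QC samples among calibrators.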

[18] = Apparent oral volume of distribution in Sprague-Dawley rat at 50 mg/kg by LC-MS/MS analysis; type: ADME, organism-based; parameters: dose 50 mg/kg, route oral; settings: in vivo; how it was run: as §4
[19] = Apparent oral clearance in Sprague-Dawley rat at 50 mg/kg by LC-MS/MS analysis; type: ADME, organism-based; parameters: dose 50 mg/kg, route oral; settings: in vivo; how it was run: as §4
[20] = Elimination half life in Sprague-Dawley rat at 50 mg/kg, po by LC-MS/MS analysis; type: ADME, organism-based; parameters: dose 50 mg/kg, route oral; settings: in vivo, read-out: beta t1/2 (converted); how it was run: as §4
[21] = Tmax in Sprague-Dawley rat at 50 mg/kg, po by LC-MS/MS analysis; type: ADME, organism-based; parameters: dose 50 mg/kg, route oral; settings: in vivo; how it was run: as §4
[22] = Cmax in Sprague-Dawley rat at 50 mg/kg, po by LC-MS/MS analysis; type: ADME, organism-based; parameters: dose 50 mg/kg, route oral; settings: in vivo; how it was run: as §4
[23] = AUC (0 to t) in Sprague-Dawley rat at 50 mg/kg, po by LC-MS/MS analysis; type: ADME, organism-based; parameters: dose 50 mg/kg, route oral; settings: plasma; how it was run: as §4
Plasmodium yoelii [24] = assay: Antimalarial activity against chloroquine-resistant Plasmodium yoelii N-67 infected in Swiss mouse assessed as mean survival time at 50 mg/kg/day, po administered for 3 days (reference value: 9.20 +/- 0.44 days); type: functional
Plasmodium yoelii [25] = assay: Antimalarial activity against chloroquine-resistant Plasmodium yoelii N-67 infected in Swiss mouse assessed as reduction in parasitemia at 50 mg/kg/day, po administered for 3 days measured on day 4 relative to control; type: functional; parameters: scale not given: the % may be the effect or the level left

Row | Compound | Activity (Plasmodium falciparum [1]) | MIC (Plasmodium falciparum [2]) | MST (Plasmodium yoelii [3]) | Activity (Plasmodium yoelii [4]) | Ratio CC50/IC50 [5] | Ratio CC50/IC50 [6] | CC50 at 72 h [7] | Ratio IC50 (Plasmodium falciparum [8]) | IC50 (Plasmodium falciparum [9]) | IC50 (Plasmodium falciparum [10]) | also measured
1 | CC1(C)CCc2cc(C(=O)/C=C/c3ccc(Cl)c(Cl)c3)c(O)cc2O1 | <100% | > 26.6 µM | – | – | – | – | – | – | – | – | –
2 | CC1(C)CCc2cc(C(=O)/C=C/c3cccc([N+](=O)[O-])c3)c(O)cc2O1 | <100% | > 28.2 µM | – | – | – | – | – | – | – | – | –
3 | CC1(C)CCc2cc(C(=O)/C=C/c3ccc([N+](=O)[O-])cc3)c(O)cc2O1 | <100% | > 28.3 µM | – | – | – | – | – | – | – | – | –
4 | CC(C)=CCCC1(C)C=Cc2c(O)c(C(=O)/C=C/c3cc(C=O)ccc3O)cc(CC=C(C)C)c2O1 (centres undefined) | – | 0.25 µM (≈ 0.122 µg/mL) | 12.6 days | 71% | 1210 | 242 | 88600 nM | 5 | 366 nM | 73.2 nM | –
5 | CC(C)CCC[C@H](C)CCC[C@H](C)CCCC1(C)CCc2cc(C(=O)/C=C/c3ccccn3)c(O)cc2O1 (some centres undefined) | – | > 19.3 µM | – | – | – | – | – | – | – | – | Activity (Plasmodium falciparum [11]): <100%
6 | CCO[C@H]1O[C@@H]2O[C@@]3(C)CC[C@H]4[C@H](C)CC[C@@H]([C@H]1C)[C@@]24OO3 [ARTEMOTIL] | – | – | – | – | 98720 | 124857 | 136000 nM | 0.79 | – | 1.37 nM | MST (Plasmodium yoelii [12]): >28 days; Activity (Plasmodium yoelii [13]): 100%
7 | CC(C)=CCCC1(C)C=Cc2ccc(O)c(C(=O)/C=C/c3ccc(O)c(C=O)c3)c2O1 (centres undefined) | – | 0.39 µM (≈ 0.163 µg/mL) | 16.75 days | 88% | 334 | 376 | 31700 nM | 0.9 | 84.2 nM | 94.7 nM | –
8 | CC(C)=CCCC1(C)C=Cc2ccc(O)c(C(=O)/C=C/c3cc(C=O)ccc3O)c2O1 (centres undefined) | – | 0.31 µM (≈ 0.13 µg/mL) | 18.4 days | 87% | 1173 | – | 103000 nM | – | > 1200 nM | 87.5 nM | Activity (Plasmodium falciparum [14]): Active; IC50 [15]: 4600 nM; inhibition (Plasmodium falciparum [16]): inactive
9 | CC(C)=CCCC1(C)C=Cc2c(ccc(C(=O)/C=C/c3cc(C=O)ccc3O)c2O)O1 (centres undefined) | – | 1.19 µM (≈ 0.498 µg/mL) | 17.4 days | 98% | 64 | 23.7 | 22200 nM | 2.6 | 935 nM | 347 nM | Activity (Plasmodium falciparum [14]): Active; IC50 [15]: 13500 nM; inhibition (Plasmodium falciparum [16]): inactive; MRT [17]: 3.89 h; Vd/F [18]: 433 L/kg; CL/F [19]: 2140 mL/min/kg; half-life [20]: 2.32 h; Tmax [21]: 3 h; Cmax [22]: 78.3 ng/mL; AUC(0-t) [23]: 389 ng·h/mL; MST (Plasmodium yoelii [24]): 9.2 days; Activity (Plasmodium yoelii [25]): 23%
